According to ChEMBL document CHEMBL1681763, “Synthesis and biological evaluation of L-valine-amidoximeesters as double prodrugs of amidines” (Bioorg Med Chem, 2011):

Tests used:
[1] = Stability in pig hepatocytes assessed as conversion of prodrug into benzamidine per mg protein; type: ADME, cell-based, Sus scrofa, Hepatocyte
[2] = biological target: T1, Mitochondrial amidoxime-reducing component 1 (Homo sapiens) (UniProt Q5VT66); assay: Activation of prodrug into benzamidine per mg of recombinant hmARC1 in 20 mM MES buffer of pH 6.0 for 30 mins
T1 sequence (whole entry): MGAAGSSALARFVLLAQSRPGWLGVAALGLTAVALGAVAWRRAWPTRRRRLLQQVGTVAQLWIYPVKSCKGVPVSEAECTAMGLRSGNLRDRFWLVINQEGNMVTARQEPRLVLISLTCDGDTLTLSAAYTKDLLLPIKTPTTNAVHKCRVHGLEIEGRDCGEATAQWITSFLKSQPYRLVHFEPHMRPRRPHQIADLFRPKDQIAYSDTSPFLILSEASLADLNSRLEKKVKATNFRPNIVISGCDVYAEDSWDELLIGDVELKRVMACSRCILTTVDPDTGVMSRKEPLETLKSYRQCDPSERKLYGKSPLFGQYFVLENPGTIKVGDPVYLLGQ
How it was run: (§1)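 Recombinant human mARC1 or mARC2 (76 pmol) incubated with 0.5 mM prodrug, 1 mM NADH, 2 U pig liver carboxylesterase, 76 pmol cytochrome b5 and 7.6 pmol NADH cytochrome b5 reductase in 20 mM MES pH 6.0; amidine formed quantified by HPLC; turnover rates as mean ± SD of three incubations.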

[3] = Stability of the compound assessed as conversion to benzamidoxime at pH 2; type: physicochemical; conditions: buffer
How it was run: (§2)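 Chemical stability: prodrug at 100 µM in 100 mM potassium phosphate buffer pH 2.0, 6.3 or 7.4 at 37 °C; remaining prodrug and hydrolysis products followed by HPLC.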

[4] = Stability in human kidney microsomes assessed as conversion of prodrug into benzamidine per mg protein; type: ADME, Microsome
How it was run: (§3)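 Human or porcine liver/kidney subcellular fractions (microsomes, mitochondria, 9000g supernatant, cytosol); 0.3 mg protein with 1 mM prodrug in 100 mM potassium phosphate pH 6.3, preincubated 5 min at 37 °C aerobically, started with NADH (1 mM final); protein removed by centrifugation, supernatant analysed by HPLC; turnover as mean ± SD of two independent experiments measured twice.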

[5] = Stability in pig liver mitochondria assessed as conversion of prodrug into benzamidine per mg protein; type: ADME, Sus scrofa; how it was run: as §3
Liver [6] = assay: Stability in human liver 9000g supernatant assessed as conversion of prodrug into benzamidine per mg protein; type: ADME, tissue-based; how it was run: as §3
[7] = Stability in human liver mitochondria assessed as conversion of prodrug into benzamidine per mg protein; type: ADME; how it was run: as §3
[8] = Stability in pig liver 9000g supernatant assessed as conversion of prodrug into benzamidine per mg protein; type: ADME, tissue-based, Sus scrofa; how it was run: as §3
Rattus norvegicus [9] = assay: Clearance in Wistar rat assessed as benzamidine at 50 mg/kg, po; type: ADME, organism-based; design: dose 50 mg/kg, route oral; conditions: in vivo
How it was run: (§4)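 Male Wistar rats (initial weight 230 g) fitted with carotid artery and jugular vein cannulas, fasted 16 h; prodrug 50 mg/kg by oral gavage in 100 mM phosphate buffer pH 6.3 (n = 3); reference benzamidine 10 mg/kg iv in water for injection; blood at 30–480 min (oral) or 10–360 min (iv); plasma benzamidine by HPLC.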

Rattus norvegicus [10] = assay: Oral bioavailability in Wistar rat assessed as benzamidine at 50 mg/kg; type: ADME, organism-based; conditions: in vivo; how it was run: as §4
Rattus norvegicus [11] = assay: Volume of distribution in Wistar rat assessed as benzamidine at 50 mg/kg, po; type: ADME, organism-based; design: dose 50 mg/kg, route oral; conditions: in vivo; how it was run: as §4
[12] = Stability of the compound at pH 7.4; type: physicochemical; conditions: buffer; how it was run: as §2
Rattus norvegicus [13] = assay: Half life in Wistar rat assessed as benzamidine at 50 mg/kg, po; type: ADME, organism-based; design: dose 50 mg/kg, route oral; conditions: in vivo; how it was run: as §4
[14] = Stability in pig kidney mitochondria assessed as conversion of prodrug into benzamidine per mg protein; type: ADME, Sus scrofa; how it was run: as §3
[15] = Stability of the compound in presence of 0.5 U esterase/250 uL; type: ADME; conditions: isolated protein
How it was run: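 Prodrugs incubated with pig liver carboxylesterase (0.5 U/250 µL) in 100 mM potassium buffer pH 7.4; hydrolysis followed by HPLC.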

Rattus norvegicus [16] = assay: Mean residence time in Wistar rat assessed as benzamidine at 50 mg/kg, po; type: ADME, organism-based; design: dose 50 mg/kg, route oral; conditions: in vivo; how it was run: as §4
[17] = Stability in pig kidney 9000g supernatant assessed as conversion of prodrug into benzamidine per mg protein; type: ADME, tissue-based, Sus scrofa; how it was run: as §3
Rattus norvegicus [18] = assay: Cmax in Wistar rat assessed as benzamidine at 50 mg/kg, po; type: ADME, organism-based; design: dose 50 mg/kg, route oral; conditions: in vivo; how it was run: as §4
Rattus norvegicus [19] = assay: Tmax in Wistar rat assessed as benzamidine at 50 mg/kg, po; type: ADME, organism-based; design: dose 50 mg/kg, route oral; conditions: in vivo; how it was run: as §4
[20] = Stability in pig kidney microsomes assessed as conversion of prodrug into benzamidine per mg protein; type: ADME, Sus scrofa, Microsome; how it was run: as §3
[21] = Stability in pig hepatocytes assessed as conversion of prodrug into benzamidoxime per mg protein; type: ADME, cell-based, Sus scrofa, Hepatocyte
Liver microsomes [22] = assay: Stability in human liver microsomes assessed as conversion of prodrug into benzamidine per mg protein; type: ADME, Microsome; how it was run: as §3
[23] = Activation of prodrug into benzamidine per mg of recombinant hmARC2 in 20 mM MES buffer of pH 6.0 for 30 mins; how it was run: as §1
[24] = Stability in pig liver microsomes assessed as conversion of prodrug into benzamidine per mg protein; type: ADME, Sus scrofa, Microsome; how it was run: as §3
[25] = Stability of the compound at pH 6.3; type: physicochemical; conditions: buffer; how it was run: as §2
[26] = Stability in human kidney mitochondria assessed as conversion of prodrug into benzamidine per mg protein; type: ADME; how it was run: as §3
[27] = Stability in pig liver cytosol assessed as conversion of prodrug into benzamidine per mg protein in potassium phosphate buffer of pH 6.3; type: ADME, tissue-based, Sus scrofa; how it was run: as §3
[28] = biological target: T1, Mitochondrial amidoxime-reducing component 1 (Homo sapiens); assay: Activation of prodrug into pentamidine per mg of recombinant hmARC1 in 20 mM MES buffer of pH 6.0 for 30 mins; how it was run: as §1
[29] = Stability in pig liver microsomes assessed as conversion of prodrug into pentamidine per mg protein; type: ADME, Sus scrofa, Microsome; how it was run: as §3
[30] = Stability in pig kidney 9000g supernatant assessed as conversion of prodrug into pentamidine per mg protein; type: ADME, tissue-based, Sus scrofa; how it was run: as §3
Liver microsomes [31] = assay: Stability in human liver microsomes assessed as conversion of prodrug into pentamidine per mg protein; type: ADME, Microsome; how it was run: as §3
[32] = Stability in pig kidney mitochondria assessed as conversion of prodrug into pentamidine per mg protein; type: ADME, Sus scrofa; how it was run: as §3
[33] = Stability in pig kidney microsomes assessed as conversion of prodrug into pentamidine per mg protein; type: ADME, Sus scrofa, Microsome; how it was run: as §3
[34] = Stability in human liver mitochondria assessed as conversion of prodrug into pentamidine per mg protein; type: ADME; how it was run: as §3
[35] = Stability in pig liver 9000g supernatant assessed as conversion of prodrug into pentamidine per mg protein; type: ADME, tissue-based, Sus scrofa; how it was run: as §3
[36] = Stability in human kidney mitochondria assessed as conversion of prodrug into pentamidine per mg protein; type: ADME; how it was run: as §3
[37] = Stability of the compound at pH 2; type: physicochemical; conditions: buffer; how it was run: as §2
[38] = Activation of prodrug into pentamidine per mg of recombinant hmARC2 in 20 mM MES buffer of pH 6.0 for 30 mins; how it was run: as §1
[39] = Stability in human kidney microsomes assessed as conversion of prodrug into pentamidine per mg protein; type: ADME, Microsome; how it was run: as §3
Liver [40] = assay: Stability in human liver 9000g supernatant assessed as conversion of prodrug into pentamidine per mg protein; type: ADME, tissue-based; how it was run: as §3
[41] = Stability in pig liver mitochondria assessed as conversion of prodrug into pentamidine per mg protein; type: ADME, Sus scrofa; how it was run: as §3

In the case of CC(C)[C@H](N)C(=O)O/N=C(\N)c1ccccc1, the Stability [1] is reported as 175 pmol/min, the Stability [2] is reported as 67.4 nmol/min/mg and the Stability [3] is reported as “Unstable”. For the same molecule, the Stability [4] was 1.3 nmol/min, the Stability [5] was 8.6 nmol/min/mg and the Stability (Liver [6]) was 0.2 nmol/min/mg. The Stability [7] was 1.8 nmol/min/mg, the Stability [8] was 3.4 nmol/min/mg and the CL (Rattus norvegicus [9]) was 3 L/h/kg. For the same molecule, the F (Rattus norvegicus [10]) was 87.7%, the Vd (Rattus norvegicus [11]) was 12.84 L/kg and the Stability [12] was “Stable”. For the same molecule, the t1/2 (Rattus norvegicus [13]) was 2.922 h, the Stability [14] was 8.8 nmol/min/mg and the Stability [15] was “Unstable”. The MRT (Rattus norvegicus [16]) was 4.323 h, the Stability [17] was 5.6 nmol/min and the Cmax (Rattus norvegicus [18]) was 23.3 µM. For the same molecule, the Tmax (Rattus norvegicus [19]) was 0.833 h, the Stability [20] was 10.4 nmol/min/mg and the Stability [21] was 650 pmol/min. It also gave a Stability (Liver microsomes [22]) of 0.9 nmol/min/mg, a Stability [23] of 43.7 nmol/min and a Stability [24] of 7 nmol/min/mg. For the same molecule, the Stability [25] was “Stable”, the Stability [26] was 2 nmol/min/mg and the Stability [27] was 1.2 nmol/min.

CC(C)[C@H](N)C(=O)O/N=C(\N)c1ccc(OCCCCCOc2ccc(/C(N)=N/OC(=O)[C@@H](N)C(C)C)cc2)cc1 gave a Stability [28] of 48.8 nmol/min, a Stability [29] of 0.5 nmol/min/mg and a Stability [30] of 0.2 nmol/min/mg. For the same molecule, the Stability (Liver microsomes [31]) was 0.3 nmol/min/mg, the Stability [32] was 0.8 nmol/min/mg and the Stability [33] was 0.7 nmol/min/mg. For the same molecule, the Stability [12] was “Stable”, the Stability [34] was 0.2 nmol/min and the Stability [35] was 0.4 nmol/min/mg. The Stability [15] was “Unstable”, the Stability [36] was 0.4 nmol/min/mg and the Stability [37] was “Stable”. For the same molecule, the Stability [25] was “Stable”, the Stability [38] was 10.9 nmol/min/mg and the Stability [39] was 0.3 nmol/min/mg. It also gave a Stability (Liver [40]) of 0.2 nmol/min/mg and a Stability [41] of 1 nmol/min.
